ChEMBL document CHEMBL5247578, “Effective synthesis of benzimidazoles-imidazo[1,2-a]pyrazine conjugates: A comparative study of mono-and bis-benzimidazoles for antitumor activity” (Eur J Med Chem, 2019)

Legend:
NCI-H23 = assay: Antiproliferative activity against human NCI-H23 cells assessed as cell growth at 0.000001 M incubated for 48 hrs by SRB assay relative to control; assay type: functional; conditions: read-out: Activity
SK-MEL-2 = assay: Antiproliferative activity against human SK-MEL-2 cells assessed as cell growth at 0.00001 M incubated for 48 hrs by SRB assay relative to control; assay type: functional; conditions: read-out: Activity
Malme-3M = assay: Antiproliferative activity against human Malme-3M cells assessed as cell growth at 0.0001 M incubated for 48 hrs by SRB assay relative to control; assay type: functional; conditions: read-out: Activity
PC-3 [1] = assay: Growth inhibition against human PC-3 cells assessed as total growth inhibitory concentration incubated for 48 hrs by sulforhodamine B assay; assay type: functional
UO-31 = assay: Growth inhibition against human UO-31 cells assessed as total growth inhibitory concentration incubated for 48 hrs by sulforhodamine B assay; assay type: functional
NCI-H522 = assay: Antiproliferative activity against human NCI-H522 cells assessed as cell growth inhibition by measuring lethal concentration incubated for 48 hrs by sulforhodamine B assay; assay type: functional; conditions: read-out: LC50 (the source's name)
U-251 = assay: Antiproliferative activity against human U-251 cells assessed as cell growth at 0.000001 M incubated for 48 hrs by SRB assay relative to control; assay type: functional; conditions: read-out: Activity
HCT-116 = assay: Growth inhibition against human HCT-116 cells assessed as total growth inhibitory concentration incubated for 48 hrs by sulforhodamine B assay; assay type: functional
SF-268 = assay: Antiproliferative activity against human SF-268 cells assessed as cell growth at 0.00001 M incubated for 48 hrs by SRB assay relative to control; assay type: functional; conditions: read-out: Activity
SK-MEL-5 = assay: Growth inhibition against human SK-MEL-5 cells assessed as total growth inhibitory concentration incubated for 48 hrs by sulforhodamine B assay; assay type: functional
SF-295 = assay: Antiproliferative activity against human SF-295 cells assessed as cell growth at 0.000001 M incubated for 48 hrs by SRB assay relative to control; assay type: functional; conditions: read-out: Activity
OVCAR-3 = assay: Antiproliferative activity against human OVCAR-3 cells assessed as cell growth at 0.0000001 M incubated for 48 hrs by SRB assay relative to control; assay type: functional; conditions: dose 100 nM, read-out: Activity
Albumin = Albumin (Bos taurus, UniProt P02769); assay: Binding affinity to bovine serum albumin assessed as Stern-Volmer quenching constant by fluorescence spectroscopic method; conditions: cattle
TK-10 = assay: Antiproliferative activity against human TK-10 cells assessed as cell growth at 0.000001 M incubated for 48 hrs by SRB assay relative to control; assay type: functional; conditions: read-out: Activity
SK-MEL-28 = assay: Antiproliferative activity against human SK-MEL-28 cells assessed as cell growth at 0.0000001 M incubated for 48 hrs by SRB assay relative to control; assay type: functional; conditions: dose 100 nM, read-out: Activity
SR [2] = assay: Antiproliferative activity against human SR cells assessed as cell growth at 0.00000001 M incubated for 48 hrs by SRB assay relative to control; assay type: functional; conditions: dose 10 nM, read-out: Activity
SNB-75 [3] = assay: Growth inhibition against human SNB-75 cells incubated for 48 hrs by sulforhodamine B assay; assay type: functional
ACHN = assay: Antiproliferative activity against human ACHN cells assessed as cell growth at 0.00000001 M incubated for 48 hrs by SRB assay relative to control; assay type: functional; conditions: dose 10 nM, read-out: Activity
How it was run: (§1)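 NCI-60 five-dose screen over 10^-4–10^-8 M (10-fold dilutions). Cells grown in RPMI 1640 with 5% FBS and 2 mM L-glutamine, seeded at 5,000–40,000 cells/well and preincubated 24 h. Drug from DMSO stock, 48 h at 37 °C, 5% CO2. Adherent cells TCA-fixed and stained with 0.4% SRB; A515 read. Percent growth = (Ti−Tz)/(C−Tz)×100, or (Ti−Tz)/Tz×100 when Ti<Tz.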

PC-3 [4] = assay: Antiproliferative activity against human PC-3 cells assessed as cell growth at 0.00000001 M incubated for 48 hrs by SRB assay relative to control; assay type: functional; conditions: dose 10 nM, read-out: Activity
CAKI-1 = assay: Growth inhibition against human CAKI-1 cells assessed as total growth inhibitory concentration incubated for 48 hrs by sulforhodamine B assay; assay type: functional
A498 = assay: Antiproliferative activity against human A498 cells assessed as cell growth at 0.0000001 M incubated for 48 hrs by SRB assay relative to control; assay type: functional; conditions: dose 100 nM, read-out: Activity; how it was run: as §1
SR [5] = assay: Antiproliferative activity against human SR cells assessed as cell growth at 0.000001 M incubated for 48 hrs by SRB assay relative to control; assay type: functional; conditions: read-out: Activity
M14 = assay: Antiproliferative activity against human M14 cells assessed as cell growth at 0.0001 M incubated for 48 hrs by SRB assay relative to control; assay type: functional; conditions: read-out: Activity
SNB-75 [6] = assay: Antiproliferative activity against human SNB-75 cells assessed as cell growth at 0.00000001 M incubated for 48 hrs by SRB assay relative to control; assay type: functional; conditions: dose 10 nM, read-out: Activity
DU-145 [7] = assay: Antiproliferative activity against human DU-145 cells assessed as cell growth at 0.000001 M incubated for 48 hrs by SRB assay relative to control; assay type: functional; conditions: read-out: Activity
How it was run: (§2)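 NCI-60 five-dose screen (10^-4 to 10^-8 M). Cells grown in RPMI 1640 with 5% FBS and 2 mM L-glutamine, plated at 5,000-40,000 cells/well and preincubated 24 h. Drug given from DMSO stock, then 48 h at 37 °C, 5% CO2. For adherent lines, cells fixed with cold TCA, SRB-stained and read at 515 nm. Percent growth taken against time-zero and untreated control.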

SNB-75 [8] = assay: Antiproliferative activity against human SNB-75 cells assessed as cell growth at 0.000001 M incubated for 48 hrs by SRB assay relative to control; assay type: functional; conditions: read-out: Activity
SNB-19 [9] = assay: Antiproliferative activity against human SNB-19 cells assessed as cell growth at 0.00001 M incubated for 48 hrs by SRB assay relative to control; assay type: functional; conditions: read-out: Activity
SNB-19 [10] = assay: Antiproliferative activity against human SNB-19 cells assessed as cell growth at 0.00000001 M incubated for 48 hrs by SRB assay relative to control; assay type: functional; conditions: dose 10 nM, read-out: Activity
MCF7 = assay: Antiproliferative activity against human MCF7 cells assessed as cell growth at 0.00001 M incubated for 48 hrs by SRB assay relative to control; assay type: functional; conditions: read-out: Activity
HL-60 = assay: Antiproliferative activity against human HL-60 cells assessed as cell growth inhibition by measuring lethal concentration incubated for 48 hrs by sulforhodamine B assay; assay type: functional; conditions: read-out: LC50 (the source's name)
HCC 2998 = assay: Growth inhibition against human HCC 2998 cells incubated for 48 hrs by sulforhodamine B assay; assay type: functional
MDA-MB-435 = assay: Antiproliferative activity against human MDA-MB-435 cells assessed as cell growth at 0.0001 M incubated for 48 hrs by SRB assay relative to control; assay type: functional; conditions: read-out: Activity
DU-145 [11] = assay: Growth inhibition against human DU-145 cells assessed as total growth inhibitory concentration incubated for 48 hrs by sulforhodamine B assay; assay type: functional
KM12 = assay: Antiproliferative activity against human KM12 cells assessed as cell growth at 0.0000001 M incubated for 48 hrs by SRB assay relative to control; assay type: functional; conditions: dose 100 nM, read-out: Activity
HOP-92 = assay: Antiproliferative activity against human HOP-92 cells assessed as cell growth at 0.000001 M incubated for 48 hrs by SRB assay relative to control; assay type: functional; conditions: read-out: Activity; how it was run: as §2

Albumin, sequence (P02769 whole entry): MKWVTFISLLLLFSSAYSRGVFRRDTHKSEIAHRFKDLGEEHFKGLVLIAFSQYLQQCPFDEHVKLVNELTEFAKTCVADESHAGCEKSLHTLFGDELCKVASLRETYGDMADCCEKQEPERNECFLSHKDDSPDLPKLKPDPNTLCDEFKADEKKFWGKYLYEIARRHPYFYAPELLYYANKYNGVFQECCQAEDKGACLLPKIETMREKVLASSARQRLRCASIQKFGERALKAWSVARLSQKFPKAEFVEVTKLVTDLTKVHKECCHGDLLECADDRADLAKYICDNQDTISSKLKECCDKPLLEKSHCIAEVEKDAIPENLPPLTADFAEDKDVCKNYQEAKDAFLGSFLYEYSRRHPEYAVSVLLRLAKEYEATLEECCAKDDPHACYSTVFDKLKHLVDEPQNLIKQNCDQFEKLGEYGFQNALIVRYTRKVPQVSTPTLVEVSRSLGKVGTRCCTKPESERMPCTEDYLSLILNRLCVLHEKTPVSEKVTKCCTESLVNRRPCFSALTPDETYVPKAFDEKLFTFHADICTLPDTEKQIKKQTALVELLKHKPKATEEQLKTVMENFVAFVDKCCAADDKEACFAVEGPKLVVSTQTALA

Compound	growth at 1 µM (NCI-H23) [%]	growth at 10 µM (SK-MEL-2) [%]	growth at 100 µM (Malme-3M) [%]	TGI (PC-3 [1]) [µM]	TGI (UO-31) [µM]	CC50 (NCI-H522) [µM]	growth at 1 µM (U-251) [%]	TGI (HCT-116) [µM]	growth at 10 µM (SF-268) [%]	TGI (SK-MEL-5) [µM]	growth at 1 µM (SF-295) [%]	growth at 0.1 µM (OVCAR-3) [%]	KSV (Albumin)	growth at 1 µM (TK-10) [%]	growth at 0.1 µM (SK-MEL-28) [%]	growth at 0.01 µM (SR [2]) [%]	GI50 (SNB-75 [3]) [µM]	growth at 0.01 µM (ACHN) [%]	growth at 0.01 µM (PC-3 [4]) [%]	TGI (CAKI-1) [µM]	further results
COc1ccc(-c2cn3ccnc3c(-c3ccc4ncn(C5CCCCC5)c4c3)n2)cc1	68	21	49	> 100	> 100	> 100	69	4.06	25	3.2	18	99	1.16 10^5/M	84	95	102	0.733	93	96	> 100	growth at 0.1 µM (A498): 92%; growth at 1 µM (SR [5]): 48%; growth at 100 µM (M14): 8%; growth at 0.01 µM (SNB-75 [6]): 78%; growth at 1 µM (DU-145 [7]): 51%; growth at 1 µM (SNB-75 [8]): 45%; growth at 10 µM (SNB-19 [9]): 22%; growth at 0.01 µM (SNB-19 [10]): 107%; growth at 10 µM (MCF7): 16%; CC50 (HL-60): > 100 µM; GI50 (HCC 2998): 2.92 µM; growth at 100 µM (MDA-MB-435): 11%; TGI (DU-145 [11]): > 100 µM; growth at 0.1 µM (KM12): 99%; growth at 1 µM (HOP-92): 54%
c1ccc(Cn2cnc3ccc(-c4nc(-c5ccc6c(c5)ncn6C5CCCCC5)cn5ccnc45)cc32)cc1	86	-41	23	7.55	4.55	> 100	83	2.63	2	2.96	74	100	1.14 10^5/M	97	96	98	1.19	96	95	> 100	growth at 0.1 µM (A498): 101%; growth at 1 µM (SR [5]): 63%; growth at 100 µM (M14): 6%; growth at 0.01 µM (SNB-75 [6]): 81%; growth at 1 µM (DU-145 [7]): 93%; growth at 1 µM (SNB-75 [8]): 60%; growth at 10 µM (SNB-19 [9]): 28%; growth at 0.01 µM (SNB-19 [10]): 99%; growth at 10 µM (MCF7): 2%; CC50 (HL-60): > 100 µM; GI50 (HCC 2998): 1.9 µM; growth at 100 µM (MDA-MB-435): 2%; TGI (DU-145 [11]): 2.1 µM; growth at 0.1 µM (KM12): 98%; growth at 1 µM (HOP-92): 65%
